Experimental data from ChEMBL document CHEMBL4354819, “Discovery of Novel Small Molecule Dual Inhibitors Targeting Toll-Like Receptors 7 and 8” (J Med Chem, 2019).

Biological target: T1, Toll-like receptor 7 (Homo sapiens) (UniProt Q9NYK1)
T1 sequence (whole entry): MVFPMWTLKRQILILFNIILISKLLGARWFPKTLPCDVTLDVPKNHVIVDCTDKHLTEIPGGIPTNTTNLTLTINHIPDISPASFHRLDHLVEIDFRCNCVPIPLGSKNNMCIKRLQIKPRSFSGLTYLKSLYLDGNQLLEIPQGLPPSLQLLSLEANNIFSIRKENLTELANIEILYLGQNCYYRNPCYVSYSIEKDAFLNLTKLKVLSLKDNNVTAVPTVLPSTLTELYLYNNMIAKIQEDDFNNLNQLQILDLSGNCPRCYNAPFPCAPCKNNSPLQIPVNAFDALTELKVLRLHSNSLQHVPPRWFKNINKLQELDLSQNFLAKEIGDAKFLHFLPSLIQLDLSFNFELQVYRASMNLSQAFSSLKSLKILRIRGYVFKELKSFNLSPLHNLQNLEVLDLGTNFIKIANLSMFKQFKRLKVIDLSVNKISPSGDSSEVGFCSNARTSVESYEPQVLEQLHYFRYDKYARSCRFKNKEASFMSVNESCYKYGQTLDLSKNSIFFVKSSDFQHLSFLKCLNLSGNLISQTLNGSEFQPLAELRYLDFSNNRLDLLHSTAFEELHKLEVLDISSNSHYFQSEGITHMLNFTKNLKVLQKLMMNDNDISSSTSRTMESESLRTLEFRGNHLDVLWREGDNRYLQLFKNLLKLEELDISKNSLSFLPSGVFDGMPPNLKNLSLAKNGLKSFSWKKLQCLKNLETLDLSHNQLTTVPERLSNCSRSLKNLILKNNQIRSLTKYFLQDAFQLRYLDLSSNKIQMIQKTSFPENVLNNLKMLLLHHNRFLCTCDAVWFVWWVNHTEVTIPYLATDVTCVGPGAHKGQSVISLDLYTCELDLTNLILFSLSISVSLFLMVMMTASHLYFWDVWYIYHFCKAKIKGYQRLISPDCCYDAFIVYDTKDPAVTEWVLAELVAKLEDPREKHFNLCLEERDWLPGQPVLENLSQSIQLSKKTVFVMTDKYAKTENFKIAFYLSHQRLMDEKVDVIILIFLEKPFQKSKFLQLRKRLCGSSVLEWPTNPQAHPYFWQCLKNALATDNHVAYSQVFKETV
Assay: Inhibition of human TLR7 expressed in HEK293 cells assessed as reduction in R848-induced NFkappaB production incubated for 16 hrs by quanti-blue SEAP assay
Assay type: cell-based
How it was run: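 HEK 293-Blue cells stably expressing hTLR7 or hTLR8 with an inducible SEAP reporter were incubated 16 h with compound under 1 µg/mL R848 stimulation. SEAP was read at 620 nm. Data were normalized to the R848 control, and IC50 was taken from concentration-response curves. […] Mean ± s.d., n = 3 independent experiments.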

inhibition: Dose-dependent effect
SMILES: O=C(Nc1ccc(Oc2cc(C(F)(F)F)cc(C(F)(F)F)c2)cc1)c1c(F)cccc1Cl
